According to ChEMBL document CHEMBL4673221, “Furanoflavones pongapin and lanceolatin B blocks the cell cycle and induce senescence in CYP1A1-overexpressing breast cancer cells” (Bioorg Med Chem, 2018):

Columns and labels:
MCF7 [1] = assay: Induction of cell cycle arrest in human MCF7 over expressing CYP1A cells assessed as accumulation at G2/M phase incubated for 24 hrs by PI staining based flow cytometric analysis (reference value: 22.6%); type: functional
MCF7 [2] = assay: Induction of cell cycle arrest in human MCF7 over expressing CYP1A cells assessed as accumulation at S phase incubated for 24 hrs by PI staining based flow cytometric analysis (reference value: 20.1%); type: functional
MCF7 [3] = assay: Induction of cell cycle arrest in human MCF7 over expressing CYP1A cells assessed as accumulation at G0/G1 phase incubated for 24 hrs by PI staining based flow cytometric analysis (Rvb =54.3 %); type: functional
MCF7 [4] = assay: Antiproliferative activity against human MCF-7 cells overexpressing CYP1A1 assessed as reduction in cell viability; type: functional, cell-based
Procedure, shortened: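 MCF-7 cells transfected with pcDNA3.1/CYP1A1 and selected in G418 (1 mg/mL, then […]) to give the stable MCF7-1A1 line. CYP1A1 expression was confirmed by Western blot and 7-ethoxyresorufin enzyme assay. The line was subcloned repeatedly. The reported value is the EC50 for inhibition of proliferation.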

Cytochrome P450 3A4 = Cytochrome P450 3A4 (Homo sapiens, UniProt P08684); assay: Inhibition of human CYP3A4 expressed in Sacchrosomes using dibenzylfluorescein as substrate by fluorescence based assay; type: ADME
Cytochrome P450 3A4, sequence (P08684 whole entry): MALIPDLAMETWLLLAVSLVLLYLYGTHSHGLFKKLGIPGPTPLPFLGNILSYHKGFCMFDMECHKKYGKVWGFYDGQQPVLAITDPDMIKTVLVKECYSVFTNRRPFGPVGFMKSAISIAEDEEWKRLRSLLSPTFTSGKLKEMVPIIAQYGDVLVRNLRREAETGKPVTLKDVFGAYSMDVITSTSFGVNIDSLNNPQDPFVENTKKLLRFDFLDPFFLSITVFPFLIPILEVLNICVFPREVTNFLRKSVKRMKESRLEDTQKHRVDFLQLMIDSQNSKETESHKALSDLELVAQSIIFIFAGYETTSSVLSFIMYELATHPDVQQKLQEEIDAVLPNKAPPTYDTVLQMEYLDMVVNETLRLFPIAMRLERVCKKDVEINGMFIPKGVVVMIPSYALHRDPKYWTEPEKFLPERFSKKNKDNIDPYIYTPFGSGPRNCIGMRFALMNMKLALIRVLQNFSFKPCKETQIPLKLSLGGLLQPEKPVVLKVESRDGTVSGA

Cytochrome P450 2C8 = target: T1, Cytochrome P450 2C8 (Homo sapiens, UniProt P10632); assay: Inhibition of human CYP2C8 expressed in Sacchrosomes by fluorescence based assay; type: ADME
T1 sequence (P10632 whole entry): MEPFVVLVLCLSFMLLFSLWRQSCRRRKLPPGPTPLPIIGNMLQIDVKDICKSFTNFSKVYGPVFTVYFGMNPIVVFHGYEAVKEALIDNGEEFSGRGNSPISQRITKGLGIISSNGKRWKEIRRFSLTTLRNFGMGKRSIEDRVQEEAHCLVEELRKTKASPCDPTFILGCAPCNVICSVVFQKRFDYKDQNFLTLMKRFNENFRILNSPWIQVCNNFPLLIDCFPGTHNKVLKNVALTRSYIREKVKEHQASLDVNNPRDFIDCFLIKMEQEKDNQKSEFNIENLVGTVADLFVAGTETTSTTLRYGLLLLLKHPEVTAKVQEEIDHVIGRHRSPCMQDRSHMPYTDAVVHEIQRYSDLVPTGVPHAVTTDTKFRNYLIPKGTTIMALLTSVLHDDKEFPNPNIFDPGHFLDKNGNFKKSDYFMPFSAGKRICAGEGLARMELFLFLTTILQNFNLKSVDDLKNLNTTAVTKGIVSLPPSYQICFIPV

Cytochrome P450 2A6 = target: T2, Cytochrome P450 2A6 (Homo sapiens, UniProt P11509); assay: Inhibition of human CYP2A6 expressed in Sacchrosomes by fluorescence based assay; type: ADME
T2 sequence (P11509 whole entry): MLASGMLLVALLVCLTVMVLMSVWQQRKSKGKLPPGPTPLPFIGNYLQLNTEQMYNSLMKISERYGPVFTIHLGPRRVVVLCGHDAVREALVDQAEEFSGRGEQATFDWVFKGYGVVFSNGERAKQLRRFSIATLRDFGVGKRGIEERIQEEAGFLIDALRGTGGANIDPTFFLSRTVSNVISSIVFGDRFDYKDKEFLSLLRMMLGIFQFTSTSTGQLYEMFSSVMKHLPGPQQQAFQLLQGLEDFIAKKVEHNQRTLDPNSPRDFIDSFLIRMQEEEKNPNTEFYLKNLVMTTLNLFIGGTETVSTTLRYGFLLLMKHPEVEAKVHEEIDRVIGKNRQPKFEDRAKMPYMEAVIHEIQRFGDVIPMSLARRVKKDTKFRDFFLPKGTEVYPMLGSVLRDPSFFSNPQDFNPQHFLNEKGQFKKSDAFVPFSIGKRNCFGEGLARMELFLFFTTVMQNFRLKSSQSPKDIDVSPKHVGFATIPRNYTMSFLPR

Cytochrome P450 1A2 = target: T3, Cytochrome P450 1A2 (Homo sapiens, UniProt P05177); assay: Inhibition of human CYP1A2 expressed in Sacchrosomes using 3-cyano-7-ethoxycoumarin as substrate by fluorescence based assay; type: ADME
T3 sequence (P05177 whole entry): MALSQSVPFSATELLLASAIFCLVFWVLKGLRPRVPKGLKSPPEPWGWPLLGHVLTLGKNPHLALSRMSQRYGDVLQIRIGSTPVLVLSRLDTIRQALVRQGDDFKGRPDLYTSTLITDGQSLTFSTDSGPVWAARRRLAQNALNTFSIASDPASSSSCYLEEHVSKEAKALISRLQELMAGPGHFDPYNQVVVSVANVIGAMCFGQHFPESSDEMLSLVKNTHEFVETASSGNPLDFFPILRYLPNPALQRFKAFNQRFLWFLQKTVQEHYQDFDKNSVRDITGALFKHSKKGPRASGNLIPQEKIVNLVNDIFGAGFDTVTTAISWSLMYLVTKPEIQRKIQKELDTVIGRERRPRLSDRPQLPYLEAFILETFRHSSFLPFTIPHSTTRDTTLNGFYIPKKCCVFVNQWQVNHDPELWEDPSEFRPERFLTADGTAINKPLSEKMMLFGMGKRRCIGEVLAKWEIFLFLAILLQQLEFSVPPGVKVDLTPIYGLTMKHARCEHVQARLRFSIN

Cytochrome P450 1B1 [5] = target: T4, Cytochrome P450 1B1 (Homo sapiens, UniProt Q16678); assay: Inhibition of human CYP1B1 expressed in human HEK293 cells using 7-ethoxyresorufin as substrate preincubated for 30 mins followed by substrate additon and measured after 60 mins by fluorescence based assay; type: ADME, cell-based
T4 sequence (Q16678 whole entry): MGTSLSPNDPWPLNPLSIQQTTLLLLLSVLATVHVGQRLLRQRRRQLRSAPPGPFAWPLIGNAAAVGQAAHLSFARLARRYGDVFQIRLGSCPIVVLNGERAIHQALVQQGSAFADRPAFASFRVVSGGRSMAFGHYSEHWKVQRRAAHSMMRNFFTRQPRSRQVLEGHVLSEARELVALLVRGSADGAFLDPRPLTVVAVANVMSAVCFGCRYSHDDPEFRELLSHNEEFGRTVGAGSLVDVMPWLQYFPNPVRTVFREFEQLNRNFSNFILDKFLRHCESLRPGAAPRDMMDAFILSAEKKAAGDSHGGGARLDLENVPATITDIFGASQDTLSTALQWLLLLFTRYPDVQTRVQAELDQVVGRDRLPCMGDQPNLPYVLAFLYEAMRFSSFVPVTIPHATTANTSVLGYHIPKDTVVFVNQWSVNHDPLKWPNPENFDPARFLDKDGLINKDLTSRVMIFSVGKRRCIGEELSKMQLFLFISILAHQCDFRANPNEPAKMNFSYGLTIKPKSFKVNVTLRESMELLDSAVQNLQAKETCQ
Procedure, shortened: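 The assay used live recombinant human HEK293 cells grown in suspension, each cell line expressing a single CYP (CYP1A1 or CYP1B1). Percent inhibition was read at 10 μM, and IC50 values were determined. Values are mean ± SD of three independent experiments. Alpha-naphthoflavone served as the reference inhibitor.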

Cytochrome P450 1B1 [6] = target: T4, Cytochrome P450 1B1; assay: Inhibition of human CYP1B1 expressed in sacchrosomes using 7-ethoxyresorufin as substrate by fluorescence based assay; type: ADME
Procedure, shortened: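 Enzymes were microsomal preparations isolated from recombinant baker's yeast (Sacchrosomes). Compounds were screened at 10 μM for percent inhibition, and IC50 values were also determined. Values are mean ± SD of three independent experiments. Alpha-naphthoflavone served as the positive control.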

Row | Structure (SMILES) | Activity (MCF7 [1]) | Activity (MCF7 [2]) | Activity (MCF7 [3]) | EC50 (MCF7 [4]) | IC50 (Cytochrome P450 3A4) | IC50 (Cytochrome P450 2C8) | IC50 (Cytochrome P450 2A6) | IC50 (Cytochrome P450 1A2) | IC50 (Cytochrome P450 1B1 [5]) | IC50 (Cytochrome P450 1B1 [6])
1 | COc1c(-c2ccc3c(c2)OCO3)oc2c(ccc3occc32)c1=O [PONGAPIN] | 8.3% | 6.7% | 83.8% | 600 nM | > 20 µM | > 20 µM | > 20 µM | 2500 nM | 1060 nM | 950 nM
2 | O=c1cc(-c2ccccc2)oc2c1ccc1occc12 [LANCEOLATIN B] | 9.2% | 7.1% | 81% | 700 nM | > 20 µM | > 20 µM | > 20 µM | 187 nM | 390 nM | 290 nM
